Results taken from ChEMBL document CHEMBL3271957 (J Med Chem, 1977).
Converted amounts (≈) assume the structure as drawn.

Legend:
CCRF-CEM = test: Cytotoxicity against human CCRF-CEM cells; assay type: functional; settings: read-out: ID50 (the source's name)
Thymidylate synthase = target: T1, Thymidylate synthase (Lactobacillus casei, UniProt P00469); test: Inhibition of MTX-resistant Lactobacillus casei thymidylate synthetase; set-up: species or system Lacticaseibacillus casei
T1 sequence (P00469 whole entry): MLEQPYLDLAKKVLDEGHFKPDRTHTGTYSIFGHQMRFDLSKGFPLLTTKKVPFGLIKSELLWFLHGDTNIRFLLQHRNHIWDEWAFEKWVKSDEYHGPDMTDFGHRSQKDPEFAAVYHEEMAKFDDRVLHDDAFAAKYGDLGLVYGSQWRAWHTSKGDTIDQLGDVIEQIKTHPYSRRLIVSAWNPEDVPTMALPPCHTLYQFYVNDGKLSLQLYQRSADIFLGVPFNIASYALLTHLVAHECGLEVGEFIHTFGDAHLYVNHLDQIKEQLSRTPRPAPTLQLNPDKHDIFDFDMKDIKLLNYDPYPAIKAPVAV

L1210 = test: Antitumor activity against mouse L1210 cells allografted in BDF/1 hybrid mouse assessed as increase in life span relative to control; assay type: functional
Outline: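 Male BDF/1 hybrid mice inoculated ip with 10^5 L-1210 leukemia cells; test agents dissolved in 0.1 M phosphate buffer (pH 8), given ip 24 h after implantation (day 1) and on days 4 and 7. Median survival times of treated (T) and control (C) groups compared; % ILS = 100 × (T/C − 1).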

Dihydrofolate reductase = Dihydrofolate reductase (Lactobacillus casei, UniProt P00381); test: Inhibition of MTX-resistant Lactobacillus casei dihydrofolate reductase; set-up: species or system Lacticaseibacillus casei
Mus musculus = test: Toxicity in BDF/1 hybrid mouse xenografted with mouse L1210 cells assessed as optimal nontoxic dose administered q3d on day 1, 4 and 7; assay type: organism-based; settings: in vivo
Outline: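 Male BDF/1 hybrid mice received 10^5 L-1210 leukemia cells ip. Test agents in 0.1 M phosphate buffer (pH 8) were given ip 24 h after implantation (day 1) and again on days 4 and 7. The optimal nontoxic dose is expressed as mg/kg × 3; where marked, it is the highest nontoxic dose tested.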

[1] = tested on: Lacticaseibacillus rhamnosus; test: Antimicrobial activity against Lactobacillus casei ATCC 7469 assessed as growth inhibition; assay type: functional
[2] = Toxicity in BDF/1 hybrid mouse xenografted with mouse L1210 cells administered q3d on day 1, 4 and 7; assay type: organism-based; settings: in vivo
Outline: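 Male BDF/1 hybrid mice carrying ip-inoculated L-1210 cells (10^5) dosed ip on days 1, 4 and 7 (first dose 24 h post-implant) with compound in 0.1 M phosphate buffer, pH 8. Value expressed as optimal nontoxic dose in mg/kg ×3; where the top level tested was nontoxic, the highest nontoxic dose tested is given.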

Dihydrofolate reductase, sequence (P00381 whole entry): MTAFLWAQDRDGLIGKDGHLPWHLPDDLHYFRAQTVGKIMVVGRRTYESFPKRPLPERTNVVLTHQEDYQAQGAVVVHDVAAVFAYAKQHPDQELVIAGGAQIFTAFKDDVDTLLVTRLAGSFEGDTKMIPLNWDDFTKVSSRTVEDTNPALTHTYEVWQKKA

Structure (SMILES) | IC50 (CCRF-CEM) | IC50 (Thymidylate synthase) | ILS (L1210) | IC50 (Dihydrofolate reductase) | Activity (Mus musculus) | GI50 [1] | MTD [2]
CN(CC1=Nc2c(N)nc(N)nc2NC1)c1ccc(C(=O)N[C@@H](CCC(=O)O)C(=O)O)cc1 | 0.021 µg/mL (≈ 0.046 µM) | 1000 nM | 9% | 20 nM | 30 mg/kg | 0.02 nM | 
CN(CC1=Nc2c(N)nc(N)nc2N(C)C1)c1ccc(C(=O)N[C@@H](CCC(=O)O)C(=O)O)cc1 | 0.23 µg/mL (≈ 0.489 µM) | 4000 nM | 27% | 140 nM | 300 mg/kg | 0.1 nM | 
CCN1CC(CN(C)c2ccc(C(=O)N[C@@H](CCC(=O)O)C(=O)O)cc2)=Nc2c(N)nc(N)nc21 | 0.27 µg/mL (≈ 0.557 µM) | 20000 nM | 18% | 900 nM |  | 0.35 nM | 400 mg/kg
CCCCN1CC(CN(C)c2ccc(C(=O)N[C@@H](CCC(=O)O)C(=O)O)cc2)=Nc2c(N)nc(N)nc21 | 0.23 µg/mL (≈ 0.449 µM) | 19000 nM | 25% | 380 nM | 100 mg/kg | 1.2 nM | 
CCCCCCN1CC(CN(C)c2ccc(C(=O)N[C@@H](CCC(=O)O)C(=O)O)cc2)=Nc2c(N)nc(N)nc21 | 0.58 µg/mL (≈ 1.07 µM) | 43000 nM | 0% | 1800 nM |  | 0.27 nM | 400 mg/kg
CN(CC1=Nc2c(N)nc(N)nc2N(CC2CCCCC2)C1)c1ccc(C(=O)N[C@@H](CCC(=O)O)C(=O)O)cc1 | 0.14 µg/mL (≈ 0.253 µM) | 17000 nM | 27% | 870 nM | 300 mg/kg | 3.5 nM | 
CN(CC1=Nc2c(N)nc(N)nc2N(Cc2ccccc2)C1)c1ccc(C(=O)N[C@@H](CCC(=O)O)C(=O)O)cc1 | 0.78 µg/mL (≈ 1.43 µM) | 8000 nM | 25% | 740 nM |  | 0.35 nM | 400 mg/kg
CN(CC1=Nc2c(N)nc(N)nc2N(Cc2ccc(Cl)c(Cl)c2)C1)c1ccc(C(=O)N[C@@H](CCC(=O)O)C(=O)O)cc1 | > 1 µg/mL | 13000 nM | 36% | 3600 nM |  | 19.4 nM | 400 mg/kg
CN(CC1=Nc2c(N)nc(N)nc2N(Cc2cccc3ccccc23)C1)c1ccc(C(=O)N[C@@H](CCC(=O)O)C(=O)O)cc1 | > 1 µg/mL | 16000 nM | 0% | 4500 nM |  | 0.47 nM | 400 mg/kg
CN(CC1CNc2nc(N)nc(N)c2N1)c1ccc(C(=O)N[C@@H](CCC(=O)O)C(=O)O)cc1 (some centres not stated) |  | 5000 nM |  | 200 nM |  | 0.14 nM | 
CN(CC1CN(C)c2nc(N)nc(N)c2N1)c1ccc(C(=O)N[C@@H](CCC(=O)O)C(=O)O)cc1 (some centres not stated) | 0.14 µg/mL (≈ 0.296 µM) | 39000 nM | 9% | 2500 nM | 200 mg/kg | 1.4 nM | 
CN(Cc1cnc2nc(N)nc(N)c2n1)c1ccc(C(=O)N[C@@H](CCC(=O)O)C(=O)O)cc1 [METHOTREXATE] | 0.018 µg/mL (≈ 0.0396 µM) |  | 70% |  | 15 mg/kg | 0.04 nM | 
